Laboratory results: ChEMBL document CHEMBL2401632, “New bioactive dihydrofuranocoumarins from the roots of the Tunisian Ferula lutea (Poir.) Maire” (Bioorg Med Chem Lett, 2013)
pIC50: −log10 of the molar value. Converted amounts (≈) assume the structure as drawn.

What was measured:
[1] = molecular target: Acetylcholinesterase (Homo sapiens, UniProt P22303); experiment: Inhibition of acetylcholinesterase (unknown origin) using acetylcholine iodide as substrate preincubated for 15 mins prior to substrate addition by spectrophotometric analysis
Chain of Acetylcholinesterase (P22303 whole entry): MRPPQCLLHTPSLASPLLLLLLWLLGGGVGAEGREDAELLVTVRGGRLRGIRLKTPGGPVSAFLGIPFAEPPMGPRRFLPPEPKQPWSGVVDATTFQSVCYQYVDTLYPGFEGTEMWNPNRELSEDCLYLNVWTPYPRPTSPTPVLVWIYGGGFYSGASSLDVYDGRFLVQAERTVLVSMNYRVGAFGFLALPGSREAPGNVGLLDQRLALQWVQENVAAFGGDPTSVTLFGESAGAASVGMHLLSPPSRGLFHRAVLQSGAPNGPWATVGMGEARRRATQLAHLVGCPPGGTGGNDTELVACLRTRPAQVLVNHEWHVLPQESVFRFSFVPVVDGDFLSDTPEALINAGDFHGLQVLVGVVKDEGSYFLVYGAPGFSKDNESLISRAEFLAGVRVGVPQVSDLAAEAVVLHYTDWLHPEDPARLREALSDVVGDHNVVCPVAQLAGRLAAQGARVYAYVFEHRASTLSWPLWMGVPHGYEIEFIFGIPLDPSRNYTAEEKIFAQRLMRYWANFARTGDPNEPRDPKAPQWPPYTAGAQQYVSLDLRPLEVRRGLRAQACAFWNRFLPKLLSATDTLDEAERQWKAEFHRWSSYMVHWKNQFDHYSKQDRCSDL

[2] = test system: HT-29; experiment: Cytotoxicity against human HT-29 cells after 96 hrs by MTT assay; format: functional, cell-based; conditions: HT-29, 96 h
Summary of the method: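 Cells were seeded at 5000 or 10,000 per well and exposed to medium with various sample concentrations for 96 h, with 0.1% DMSO as vehicle control. MTT (5 mg/mL in PBS) was then added for 4 h at 37 °C, 5% CO2. Formazan was dissolved in DMSO and read at OD 570 nm. IC50 is the concentration giving 50% toxicity; duplicate tests, mean ± SD (n = 2).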

[3] = Antioxidant activity assessed as ABTS radical scavenging activity after 6 mins by spectrophotometric analysis; format: functional
[4] = Antioxidant activity assessed as hydroxyl radical scavenging activity after 20 mins by spectrophotometric analysis; format: functional
[5] = Antioxidant activity assessed as superoxide radical scavenging activity measured every 30 seconds for 5 mins by spectrophotometric analysis; format: functional
[6] = test system: Radical scavenging activity; experiment: Antioxidant activity assessed as DPPH free radical scavenging activity after 30 mins by spectrophotometric analysis; format: functional
Summary of the method: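 Daily methanolic DPPH solution was adjusted to A517 = 1.1. Methanolic sample at several concentrations was added to 1 mL, incubated 30 min at 37 °C, then A517 was read. Scavenging % = [(Acontrol − Asample)/Acontrol] × 100. Run in triplicate with BHT as positive control.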

[7] = test system: AGS; experiment: Cytotoxicity against human AGS cells after 96 hrs by MTT assay; format: functional, cell-based
[8] = test system: HCT-116; experiment: Cytotoxicity against human HCT116 cells after 96 hrs by MTT assay; format: functional, cell-based; conditions: HCT-116, 96 h
Summary of the method: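 Cells were seeded at 5000 or 10,000 per well and exposed to medium with various sample concentrations for 96 h, with 0.1% DMSO as vehicle control. MTT (5 mg/mL in PBS) was then added for 4 h at 37 °C, 5% CO2. Formazan was dissolved in DMSO and read at OD 570 nm.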

[9] = test system: K562; experiment: Cytotoxicity against human K562 cells after 96 hrs by MTT assay; format: functional, cell-based; conditions: K562, 96 h
[10] = Cytotoxicity against human MES-SA/Dx5 cells after 96 hrs by MTT assay; format: functional, cell-based; conditions: MES-SA/Dx5, 96 h
[11] = test system: Radical scavenging activity; experiment: Antioxidant activity assessed as DPPH free radical scavenging activity by spectrophotometric analysis; format: functional
[12] = test system: MT4; experiment: Cytotoxicity against human MT4 cells after 96 hrs by MTT assay; format: functional, cell-based; conditions: MT4, 96 h
[13] = Antioxidant activity assessed as H2O2 scavenging activity by NBT reduction assay; format: functional
Summary of the method: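 H2O2 at 43 mM was prepared in 0.1 M phosphate buffer, pH 7.4. 100 µL of test solution was added along with NADH (73 µM), NBT (50 µM) and PMS (15 µM), 500 µL each. Percent H2O2 scavenged = [(Acontrol − Asample)/Acontrol] × 100.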

[14] = Antioxidant activity assessed as superoxide radical scavenging activity after 2 mins by NBT reduction assay; format: functional
Summary of the method: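 The 1 mL reaction held 20 mM phosphate buffer pH 7.4, NADH 73 µM, NBT 50 µM, PMS 15 µM and sample at several concentrations. After 2 min at ambient temperature, formazan was read at A562 against a blank. % scavenging was taken vs control. Done three times, with BHT as comparator.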

[15] = Antioxidant activity assessed as ABTS radical scavenging activity after 10 mins by spectrophotometric analysis; format: functional
Summary of the method: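 ABTS radical cation was made from 7 mM ABTS in water plus potassium persulfate (2.45 mM final), left 12 h in the dark at room temperature, then diluted in methanol to A734 0.706 ± 0.009. 1 mL of this was mixed with 1 mL of methanolic sample at several concentrations. […] Run in triplicate with a BHT positive control.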

[16] = test system: PANC-1; experiment: Cytotoxicity against human PANC1 cells after 96 hrs by MTT assay; format: functional, cell-based; conditions: PANC-1, 96 h

Work on `O=C(O)/C=C/c1ccc(O)c(O)c1` [CAFFEIC ACID] yielded a pIC50 [1] of under 4.00, a pIC50 [2] of 4.57 and an IC50 [3] of 0.57 µg/mL (≈ 3.16 µM). For the same compound, the IC50 [4] was 0.37 µg/mL (≈ 2.05 µM), the IC50 [5] was 0.38 µg/mL (≈ 2.11 µM) and the IC50 [6] was 0.39 µg/mL. It also gave a pIC50 [7] of 3.89 and a pIC50 [8] of 4.53.
With `O=c1ccc2cc3ccoc3cc2o1` [PSORALEN] the pIC50 [1] was 5.19, the pIC50 [2] was 4.38 and the pIC50 [9] was 3.88. For the same compound, the pIC50 [8] was 4.34.
With `C/C=C(\C)C(=O)OC(C)(C)[C@@H]1Cc2cc3ccc(=O)oc3cc2O1` the pIC50 [1] was under 4.00, the pIC50 [2] was 6.03 and the pIC50 [8] was 5.12.
`CC(C)=CC(=O)OC(C)(C)[C@@H]1Cc2cc3ccc(=O)oc3cc2O1` [(-)-PRANTSCHIMGIN] gave a pIC50 [1] of under 4.00, a pIC50 [2] of 5.28 and a pIC50 [10] of 5.51. For the same compound, the pIC50 [8] was 4.83.
With `O=c1ccc2ccc(O)cc2o1` [UMBELLIFERONE] the IC50 [11] was 36.1 µg/mL (≈ 223 µM), the pIC50 [2] was 5.36 and the pIC50 [12] was 2.63. It also gave a pIC50 [8] of 5.09.
`Cc1cc(C(C)(C)C)c(O)c(C(C)(C)C)c1` [BUTYLATED HYDROXYTOLUENE] showed a pIC50 [13] of 5.20, a pIC50 [14] of 5.14 and a pIC50 [15] of 5.16. It also gave a pIC50 ([6]; read-out: IC50) of 5.04.
Work on `CC(=O)O[C@H]1C(=O)[C@@]2(C)[C@H]([C@H](OC(=O)c3ccccc3)[C@]3(O)C[C@H](OC(=O)[C@H](O)[C@@H](NC(=O)c4ccccc4)c4ccccc4)C(C)=C1C3(C)C)[C@]1(OC(C)=O)CO[C@@H]1C[C@@H]2O` [PACLITAXEL] yielded a pIC50 [2] of 8.70.
`COc1c2occc2cc2ccc(=O)oc12` [METHOXSALEN] gave a pIC50 [1] of 6.12, a pIC50 [2] of under 4.00 and a pIC50 [16] of 4.08. For the same compound, the pIC50 [8] was under 4.00.
